From ChEMBL document CHEMBL2062387, “Blockade of STAT3 activation by sorafenib derivatives through enhancing SHP-1 phosphatase activity” (Eur J Med Chem, 2012)
The source made the active and inactive calls. The calls are words filed in the database; no cut-off is given here.

Legend:
[1] = Growth inhibition of human PLC5 cells after 24 hrs by MTT assay; assay type: functional, cell-based; conditions: PLC5, 24 h
How it was run: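 PLC5 cells were grown in DMEM with 10% FBS, penicillin, streptomycin and amphotericin B at 37 °C in 5% CO2. Cells were seeded in 96-well plates for 24 h, then exposed to agents in DMSO (0.1% final) in DMEM for 24 h; range 0.1–15 µM. MTT at 0.5 mg/mL was added for 2 h and absorbance read at 570 nm. Six replicates; IC50 derived.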

[2] = target: Tyrosine-protein phosphatase non-receptor type 6 (Homo sapiens) (UniProt P29350); assay: Induction of SHP1 activation in IL-6-stimulated human PLC5 cells assessed as reduction of p-STAT3 at 10 uM after 24 hrs by ELISA; assay type: cell-based
How it was run: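 PLC5 cells were pre-stimulated with IL-6 at 25 ng/mL for 30 min, then treated with 10 µM compound for 24 h. Phospho-STAT3 was measured by ELISA against a DMSO control. Mean ± SD, N = 3.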

[3] = target: Tyrosine-protein phosphatase non-receptor type 6 (Homo sapiens) (UniProt P29350); assay: Induction of SHP1 activation in human PLC5 cells assessed as repression of survivin expression at 5 to 10 uM after 24 hrs by Western blot method; assay type: cell-based
How it was run: (§1)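 PLC5 cells were treated at 5 and 10 µM for 24 h in serum-free medium. Lysates were immunoblotted for p-STAT3 (Tyr705), STAT3, Mcl-1, cyclin D1, survivin, SOCS-1, SOCS-3 and PARP.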

[4] = target: Tyrosine-protein phosphatase non-receptor type 6 (Homo sapiens) (UniProt P29350); assay: Induction of SHP1 activation in human PLC5 cells assessed as effect on SOCS-1 level at 5 to 10 uM after 24 hrs by Western blot method; assay type: cell-based; how it was run: as §1
[5] = target: Tyrosine-protein phosphatase non-receptor type 6 (Homo sapiens) (UniProt P29350); assay: Induction of SHP1 activation in human PLC5 cells assessed as repression of Mcl-1 expression at 5 to 10 uM after 24 hrs by Western blot method; assay type: cell-based; how it was run: as §1
[6] = target: Tyrosine-protein phosphatase non-receptor type 6 (Homo sapiens) (UniProt P29350); assay: Induction of SHP1 activation in human PLC5 cells assessed as reduction of p-STAT3 at 5 to 10 uM after 24 hrs by Western blot method; assay type: cell-based; how it was run: as §1
[7] = target: Tyrosine-protein phosphatase non-receptor type 6 (Homo sapiens) (UniProt P29350); assay: Induction of SHP1 activation in human PLC5 cells assessed as effect on SOCS-3 level at 5 to 10 uM after 24 hrs by Western blot method; assay type: cell-based; how it was run: as §1
[8] = target: Tyrosine-protein phosphatase non-receptor type 6 (Homo sapiens) (UniProt P29350); assay: Induction of SHP1 activation in human PLC5 cell lysate at 10 uM after 24 hrs; assay type: cell-based
How it was run: (§2)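 PLC5 cells were treated with compound for 24 h. SHP-1 was immunoprecipitated from lysates and its phosphatase activity measured with the EnzChek tyrosine phosphatase kit. Mean ± SD, N = 3.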

[9] = target: Tyrosine-protein phosphatase non-receptor type 6 (Homo sapiens) (UniProt P29350); assay: Induction of SHP1 activation in human PLC5 cell lysate after 24 hrs; assay type: cell-based; how it was run: as §2
[10] = target: Tyrosine-protein phosphatase non-receptor type 6 (Homo sapiens) (UniProt P29350); assay: Induction of SHP1 activation in human PLC5 cells assessed as PARP cleavage at 5 to 10 uM after 24 hrs by Western blot method; assay type: cell-based; how it was run: as §1
[11] = target: Tyrosine-protein phosphatase non-receptor type 6 (Homo sapiens) (UniProt P29350); assay: Induction of SHP1 activation in human PLC5 cells assessed as repression of CCND1 expression at 5 to 10 uM after 24 hrs by Western blot method; assay type: cell-based; how it was run: as §1
[12] = target: Tyrosine-protein phosphatase non-receptor type 6 (Homo sapiens) (UniProt P29350); assay: Induction of SHP1 activation in human PLC5 cells at 1 to 15 uM after 24 hrs; assay type: cell-based; how it was run: as §2
Mus musculus [13] = assay: Inhibition of STAT3 phosphorylation in tumor of athymic NCr mouse xenografted with PLC5 cells at 10 mg/kg, po once daily for 3 weeks by Western blot method; assay type: functional, organism-based; set-up: dose 10 mg/kg
How it was run: (§3)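 Tumors came from PLC5 xenografts in nude mice dosed at 10 mg/kg/day p.o. for three weeks, with vehicle Cremophor EL/ethanol (50:50). Tumor extracts were assayed for p-STAT3 by western blot and for SHP-1 phosphatase activity.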

Mus musculus [14] = assay: Induction of SHP1 activity in tumor of athymic NCr mouse xenografted with PLC5 cells at 10 mg/kg, po once daily for 3 weeks; assay type: functional, organism-based; set-up: dose 10 mg/kg; how it was run: as §3
[15] = Ratio of SC-1 IC50 to compound IC50 for human PLC5 cells; assay type: functional
PLC5 = assay: Antitumor activity against PLC5 cells xenografted in athymic NCr mouse assessed as tumor growth inhibition at 10 mg/kg, po once daily for 3 weeks; assay type: functional, organism-based; set-up: dose 10 mg/kg
How it was run: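 Male NCr athymic nude mice, 5–7 weeks old, bearing PLC5 tumors. Dosing began when tumors reached 100 mm3: 10 mg/kg p.o. once daily for three weeks. Vehicle was Cremophor EL/95% ethanol (50:50), given to controls. Read-out was tumor growth.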

Chain of Tyrosine-protein phosphatase non-receptor type 6 (Homo sapiens) (P29350 whole entry): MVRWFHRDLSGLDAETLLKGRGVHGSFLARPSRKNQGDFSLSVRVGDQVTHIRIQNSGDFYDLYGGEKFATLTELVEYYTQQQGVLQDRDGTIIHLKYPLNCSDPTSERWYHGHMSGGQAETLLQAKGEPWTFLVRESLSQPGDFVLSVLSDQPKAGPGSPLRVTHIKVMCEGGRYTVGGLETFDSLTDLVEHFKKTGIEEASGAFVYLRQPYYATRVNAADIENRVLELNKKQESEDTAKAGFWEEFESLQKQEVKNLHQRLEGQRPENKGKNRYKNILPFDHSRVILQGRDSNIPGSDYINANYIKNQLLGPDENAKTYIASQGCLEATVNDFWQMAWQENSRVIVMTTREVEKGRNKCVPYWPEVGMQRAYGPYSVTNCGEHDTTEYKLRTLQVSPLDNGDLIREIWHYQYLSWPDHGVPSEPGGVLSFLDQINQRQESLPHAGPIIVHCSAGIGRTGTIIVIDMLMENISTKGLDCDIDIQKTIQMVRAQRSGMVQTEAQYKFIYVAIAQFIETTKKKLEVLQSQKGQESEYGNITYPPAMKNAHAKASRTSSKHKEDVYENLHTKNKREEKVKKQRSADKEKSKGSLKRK

Row | Compound | Activity [2] | IC50 [1] | also measured
1 | COc1ccc(CNC(=O)NCc2ccc(Oc3ccc(C#N)cc3)cc2)cc1OC | Active | 10.5 µM | 
2 | Nc1cc(Oc2cccc(NS(=O)(=O)c3cccc(C(F)(F)F)c3)c2)ccc1[N+](=O)[O-] | Active | 3.9 µM | 
3 | N#Cc1ccc(Oc2ccc(CNC(=O)NCc3cccc(OC(F)(F)F)c3)cc2)cc1 | inactive | > 15 µM | 
4 | CNC(=O)c1cc(Oc2ccc(NC(=O)Nc3ccc(Cl)c(C(F)(F)F)c3)cc2)ccn1 |  |  | Activity [12]: Active
5 | COc1ccc(CNC(=O)Nc2ccc(Oc3ccc(C#N)cc3)cc2)cc1OC | Active | 12.3 µM | 
6 | Cc1ccc(NC(=O)Nc2ccc(Cl)c(C(F)(F)F)c2)cc1Oc1ccc(C#N)cc1 | Active | 4.5 µM | 
7 | N#Cc1ccc(Oc2ccc(CNC(=O)Nc3ccc(Cl)c(C(F)(F)F)c3)cc2)cc1 | Active | 2.1 µM | inhibition (Mus musculus [13]): Active; Activity [8]: Active; Activity (Mus musculus [14]): Active; Ratio IC50 [15]: 4; TGI (PLC5): Active
8 | N#Cc1ccc(Oc2cccc(NCc3cccc(OC(F)(F)F)c3)c2)cc1 | inactive | > 15 µM | 
9 | O=c1[nH]c2ccc(Oc3cccc(NS(=O)(=O)c4cccc(C(F)(F)F)c4)c3)cc2[nH]1 | Active | 11.5 µM | 
10 | Nc1cc(Oc2cccc(NCc3cccc(OC(F)(F)F)c3)c2)ccc1[N+](=O)[O-] | Active | 8.3 µM | 
11 | O=c1[nH]c2ccc(Oc3cccc(NCc4cccc(OC(F)(F)F)c4)c3)cc2[nH]1 | Active | 10.2 µM | 
12 | Nc1ccc(Oc2cccc(NCc3cccc(OC(F)(F)F)c3)c2)cc1N | inactive | > 15 µM | 

Further lines, with some results ahead:

Row | Activity [2] | Compound | IC50 [1] | also measured
13 | Active | CNC(=O)c1cc(Oc2cccc(NS(=O)(=O)c3cccc(C(F)(F)F)c3)c2)ccn1 | 8.4 µM | 
14 | Active | N#Cc1ccc(Oc2cccc(NC(=O)Nc3ccc(Cl)c(C(F)(F)F)c3)c2)cc1 [SC-43] | 0.5 µM | Activity [3]: Active; Activity [4]: inactive; Activity [5]: Active; Activity [6]: Active; Activity [7]: inactive; Activity [8]: Active; Activity [9]: Dose-dependent effect; Activity [10]: Active; Activity [11]: Active
15 | inactive | CNC(=O)c1cc(Oc2cccc(NCc3cccc(OC(F)(F)F)c3)c2)ccn1 | > 15 µM | Activity [3]: inactive; Activity [4]: inactive; Activity [5]: inactive; Activity [6]: inactive; Activity [7]: inactive; Activity [8]: inactive; Activity [11]: inactive
16 | Active | Nc1cc(Oc2cccc(NC(=O)Nc3ccc(Cl)c(C(F)(F)F)c3)c2)ccc1[N+](=O)[O-] | 1.2 µM | 
17 | Active | N#Cc1ccc(Oc2cccc(NC(=O)Nc3cccc(F)c3)c2)cc1 | 3.3 µM | 
18 | inactive | N#Cc1ccc(Oc2cccc(NS(=O)(=O)c3ccccc3)c2)cc1 | > 15 µM | 
19 | inactive | CNC(=O)c1cc(Oc2cccc(NC(=O)c3ccccc3)c2)ccn1 | > 15 µM | 
20 | inactive | CNC(=O)c1cc(Oc2cccc(NC(=O)Nc3cccc(F)c3)c2)ccn1 | > 15 µM | 
21 | inactive | Nc1ccc(Oc2cccc(NS(=O)(=O)c3cccc(C(F)(F)F)c3)c2)cc1N | > 15 µM | 
22 | Active | N#Cc1ccc(Oc2cccc(NS(=O)(=O)c3cccc(C(F)(F)F)c3)c2)cc1 | 2.2 µM | 
23 | inactive | C[C@@H](NC(=O)Nc1ccc(Oc2ccc(C#N)cc2)cc1)c1cccc2ccccc12 | > 15 µM | 
24 | inactive | CNC(=O)c1cc(Oc2cccc(NS(=O)(=O)c3ccccc3)c2)ccn1 | > 15 µM | 
25 | inactive | N#Cc1ccc(Oc2cccc(NC(=O)c3ccccc3)c2)cc1 | > 15 µM | 
